# ChEMBL document CHEMBL1140944, “A new class of vitamin D analogues that induce structural rearrangement of the ligand-binding pocket of the receptor” (J Med Chem, 2009)
# Residue numbers refer to the chain shown, from its start. pEC50: −log10 of the molar value. Calls of active or inactive are those of the source. The calls are words filed in the database; no cut-off is given here.
# What was measured:
# [1] = test system: HL-60; test: Induction of cell differentiation in human HL60 cells after 4 days by NBT reduction assay; type: functional, cell-based
# Summary of the method: (§1)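 HL-60 promyelocytic leukemia cells were plated at 2 × 10⁵ cells/plate in Eagle's modified medium. Compound was added at 10^-6, 10^-7 or 10^-8 M for 4 days. Differentiation was scored by nitro blue tetrazolium reduction.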
# [2] = target: T1, Vitamin D3 receptor (Bos taurus, UniProt Q28037); test: Displacement of [3H]1,25-(OH)2D3 from bovine thymus vitamin D receptor
# T1 sequence (Q28037 whole entry): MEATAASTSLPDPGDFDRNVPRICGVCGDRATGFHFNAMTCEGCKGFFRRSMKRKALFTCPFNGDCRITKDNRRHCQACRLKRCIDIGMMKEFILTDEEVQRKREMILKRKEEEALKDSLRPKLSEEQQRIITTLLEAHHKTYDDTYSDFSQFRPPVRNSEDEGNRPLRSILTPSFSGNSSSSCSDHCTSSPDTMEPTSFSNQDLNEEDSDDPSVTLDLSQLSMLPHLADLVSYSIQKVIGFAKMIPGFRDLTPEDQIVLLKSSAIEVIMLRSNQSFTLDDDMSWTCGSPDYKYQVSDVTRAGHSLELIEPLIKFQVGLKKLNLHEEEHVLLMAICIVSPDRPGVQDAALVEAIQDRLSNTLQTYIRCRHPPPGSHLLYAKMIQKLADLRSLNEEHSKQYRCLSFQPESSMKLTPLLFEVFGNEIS
# Summary of the method: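 Bovine thymus VDR was dissolved in 0.05 M phosphate buffer, pH 7.4, with 0.3 M KCl and 5 mM DTT. Free ligand was removed with dextran-coated charcoal (20 min, 4 °C) and supernatant radioactivity counted. Nonspecific binding was subtracted; EC₅₀ came from dose-response curves; duplicate.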
# [3] = test system: HL-60; test: Inhibition of 1,25-(OH)2D3-induced cell differentiation in human HL60 cells assessed as morphological changes at 10^-6 M by Wright-Geimsa staining; type: functional, cell-based
# Summary of the method: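 HL-60 cells were stained with Wright-Giemsa and their morphology examined by light microscopy.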
# [4] = target: T2, Vitamin D3 receptor (Homo sapiens) (UniProt P11473); test: Antagonist activity at full length human VDR expressed in african green monkey Cos7 cells overexpressing mouse osteopontin vitamin D-responsive element assessed as inhibition of 1,25-(OH)2D3-induced transcriptional activation after 16 hrs by dual luciferase reporter gene assay; type: functional, cell-based; details: COS-7
# T2 sequence (whole entry): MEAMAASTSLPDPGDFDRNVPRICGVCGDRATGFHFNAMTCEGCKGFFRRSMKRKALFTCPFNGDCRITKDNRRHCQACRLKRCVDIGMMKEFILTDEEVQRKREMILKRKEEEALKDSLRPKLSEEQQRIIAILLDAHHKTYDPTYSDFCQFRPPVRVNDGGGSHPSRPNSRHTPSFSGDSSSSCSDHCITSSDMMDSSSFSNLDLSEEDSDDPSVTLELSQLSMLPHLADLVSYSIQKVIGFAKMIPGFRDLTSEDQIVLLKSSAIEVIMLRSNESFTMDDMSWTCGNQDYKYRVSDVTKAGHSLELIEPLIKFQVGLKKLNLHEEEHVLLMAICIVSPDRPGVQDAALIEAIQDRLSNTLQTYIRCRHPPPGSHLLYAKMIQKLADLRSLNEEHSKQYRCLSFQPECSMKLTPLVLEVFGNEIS
# Summary of the method: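 Cos7 cells were transfected with full-length hVDR, the SPPx3-TK-Luc osteopontin VDRE reporter and pRL-CMV. Test ligands were given together with 10^-9 M 1,25-(OH)₂D₃ for 16 h. Dual luciferase signal was normalized to the sea pansy control, with activity at 10^-8 M 1,25-(OH)₂D₃ set as 1; triplicate.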
# [5] = test system: HEK293; test: Inhibition of 1,25-(OH)2D3-induced CYP24A1 mRNA expression in HEK293 cells at 10^-6 M after 24 hrs by quantitative real time PCR; type: functional, cell-based; details: Homo sapiens
# Summary of the method: (§2)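 HEK293 cells were treated for 24 h with 10^-6 M compound, without (12) or with (15) 10^-8 M 1,25-(OH)₂D₃. CYP24A1 mRNA was measured by quantitative real-time RT-PCR and normalized to actin mRNA; mean ± SD of triplicates.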
# [6] = test system: T3, Vitamin D3 receptor (Homo sapiens), P11473 [H305A]; test: Agonist activity at full length human VDR H305A mutant expressed in african green monkey COS7 cells overexpressing mouse osteopontin vitamin D-responsive element assessed as transcriptional activation at 10^-6 M after 16 hrs by dual luciferase reporter gene assay; type: functional, cell-based; details: COS-7
# T3 sequence (whole entry): T2 sequence (whole entry) with H305A
# Summary of the method: (§3)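 COS-7 cells in DMEM with 5% FBS, seeded at 2 × 10⁴ per well. After 24 h they were lipofected with the mutant hVDR plasmid (pCMX-hVDR), the SPPx3-TK-Luc reporter (three mouse osteopontin VDREs) and the pRL-CMV control. After 8 h, ligand was added at 10^-6 M, or ethanol vehicle, for 16 h. Firefly luciferase was normalized to the internal control; triplicate.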
# [7] = target: T2, Vitamin D3 receptor (Homo sapiens); test: Agonist activity at full length human VDR expressed in HEK293 cells overexpressing mouse osteopontin vitamin D-responsive element assessed as transcriptional activation after 16 hrs by dual luciferase reporter gene assay; type: functional, cell-based
# [8] = target: T2, Vitamin D3 receptor (Homo sapiens); test: Antagonist activity at full length human VDR expressed in HEK293 cells overexpressing mouse osteopontin vitamin D-responsive element assessed as inhibition of 1,25-(OH)2D3-induced transcriptional activation after 16 hrs by dual luciferase reporter gene assay; type: functional, cell-based
# [9] = test system: HEK293; test: Inhibition of 1,25-(OH)2D3-induced CYP24A1 mRNA expression in HEK293 cells after 24 hrs by real time PCR; type: functional, cell-based; details: Homo sapiens
# Summary of the method: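 HEK293 cells were exposed to the indicated compound concentrations for 24 h. CYP24A1 mRNA was quantified by real-time RT-PCR against actin; triplicate.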
# [10] = test system: HL-60; test: Inhibition of 1,25-(OH)2D3-induced cell differentiation in human HL60 cells after 4 days by NBT reduction assay; type: functional, cell-based; summary of the method: as §1
# [11] = target: T2, Vitamin D3 receptor (Homo sapiens); test: Antagonist activity at human VDR expressed in african green monkey COS7 cells overexpressing GAL4 response element assessed as RXRalpha recruitment by mammalian two hybrid assay; type: functional, cell-based; details: COS-7
# [12] = target: T2, Vitamin D3 receptor (Homo sapiens); test: Antagonist activity at human VDR expressed in african green monkey COS7 cells overexpressing GAL4 response element assessed as SRC1 peptide recruitment by mammalian two hybrid assay; type: functional, cell-based; details: COS-7
# [13] = test system: HL-60; test: Inhibition of 1,25-(OH)2D3-induced differentiation in human HL60 cells after 4 days by NBT reduction assay
# [14] = test system: T4, Vitamin D3 receptor (Homo sapiens), P11473 [H397A]; test: Agonist activity at full length human VDR H397A mutant expressed in african green monkey COS7 cells overexpressing mouse osteopontin vitamin D-responsive element assessed as transcriptional activation at 10^-6 M after 16 hrs by dual luciferase reporter gene assay; type: functional, cell-based; details: COS-7; summary of the method: as §3
# T4 sequence (whole entry): T2 sequence (whole entry) with H397A
# [15] = target: T2, Vitamin D3 receptor (Homo sapiens); test: Agonist activity at full length human VDR expressed in african green monkey Cos7 cells overexpressing mouse osteopontin vitamin D-responsive element assessed as transcriptional activation after 16 hrs by dual luciferase reporter gene assay; type: functional, cell-based; details: COS-7
# Summary of the method: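 COS-7 cells in DMEM with 5% FBS were lipofected with full-length pCMX-hVDR, the SPPx3-TK-Luc osteopontin VDRE reporter and pRL-CMV. After 8 h, ligand or ethanol vehicle was added for 16 h. Dual luciferase read-out was normalized to the internal control. Activity at 10^-8 M 1,25-(OH)₂D₃ was set as 1; triplicate.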
# [16] = test system: HEK293; test: Induction of CYP24A1 mRNA expression in HEK293 cells at 10^-6 M after 24 hrs by quantitative real time PCR; type: functional, cell-based; details: Homo sapiens; summary of the method: as §2
# [17] = target: T2, Vitamin D3 receptor (Homo sapiens); test: Agonist activity at human VDR expressed in african green monkey COS7 cells overexpressing GAL4 response element assessed as SRC1 peptide recruitment by mammalian two hybrid assay; type: functional, cell-based; details: COS-7
# [18] = target: T2, Vitamin D3 receptor (Homo sapiens); test: Agonist activity at human VDR expressed in african green monkey COS7 cells overexpressing GAL4 response element assessed as RXRalpha recruitment by mammalian two hybrid assay; type: functional, cell-based; details: COS-7
SMILES,Activity [1],pEC50 [2],Activity [4],Activity [5],Activity [7],Activity [8],other results
C=C1/C(=C\C=C2/CCC[C@]3(C)[C@@H]([C@H](C)[C@@H](CCO)CCCC)CC[C@@H]23)C[C@@H](O)C[C@@H]1O,inactive,7.96,,,,,
C=C1/C(=C\C=C2/CCC[C@]3(C)[C@@H]([C@H](C)[C@H](CCCC)C[C@@H](O)C(C)C)CC[C@@H]23)C[C@@H](O)C[C@@H]1O,inactive,7.80,,,,,
C=C1/C(=C\C=C2/CCC[C@]3(C)[C@@H]([C@H](C)CCCC(C)(C)O)CC[C@@H]23)C[C@@H](O)C[C@@H]1O,Active,,,,,,Activity [3]: Active
C=C1/C(=C\C=C2/CCC[C@]3(C)[C@@H]([C@H](C)[C@H](CCCC)C[C@H](O)C(C)C)CC[C@@H]23)C[C@@H](O)C[C@@H]1O,inactive,8.47,Dose-dependent effect,Active,Dose-dependent effect,Dose-dependent effect,Activity [6]: Active
C=C1/C(=C\C=C2/CCC[C@]3(C)[C@@H]([C@H](C)[C@H](CCO)CCCC)CC[C@@H]23)C[C@@H](O)C[C@@H]1O,inactive,8.92,Dose-dependent effect,Active,Dose-dependent effect,Dose-dependent effect,Activity [9]: Dose-dependent effect; Activity [10]: Active; Activity [3]: Active; Activity [11]: Active; Activity [12]: Active; Activity [13]: Active
C=C1/C(=C\C=C2/CCC[C@]3(C)[C@@H]([C@H](C)[C@@H](CCCC)C[C@H](O)C(C)C)CC[C@@H]23)C[C@@H](O)C[C@@H]1O,inactive,8.42,Dose-dependent effect,Active,Dose-dependent effect,Dose-dependent effect,
C=C1/C(=C\C=C2/CCC[C@]3(C)[C@@H]([C@@H](C)[C@@H](CCO)CCCC)CC[C@@H]23)C[C@@H](O)C[C@@H]1O,inactive,7.70,Dose-dependent effect,Active,Dose-dependent effect,Dose-dependent effect,Activity [14]: Active
C=C1/C(=C\C=C2/CCC[C@]3(C)[C@@H]([C@@H](C)[C@H](CCO)CCCC)CC[C@@H]23)C[C@@H](O)C[C@@H]1O,Active,8.70,,,,,Activity [15]: Active; Activity [16]: Active; Activity [17]: Active; Activity [18]: Active
C=C1/C(=C\C=C2/CCC[C@]3(C)[C@@H]([C@H](C)[C@@H](CCCC)C[C@@H](O)C(C)C)CC[C@@H]23)C[C@@H](O)C[C@@H]1O,,7.70,,,,,
